Data as given in ChEMBL document CHEMBL3739286, “Betulinic acid derived hydroxamates and betulin derived carbamates are interesting scaffolds for the synthesis of novel cytotoxic compounds” (Eur J Med Chem, 2015).

Assays:
[1] = Cytotoxicity against human 518A2 cells after 96 hrs by SRB assay; type: functional, cell-based; details: Homo sapiens, 518A2, 96 h; read-out: EC50
Outline: (§1)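 Photometric sulforhodamine B read-out of antiproliferative effect after 96 h of continuous treatment; EC₅₀ values in µM, averaged from three independent experiments each run in triplicate; the assay cut-off is EC₅₀ > 30 µM. Human tumour lines are tested alongside nonmalignant mouse NIH 3T3 fibroblasts.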

A2780 = assay: Cytotoxicity against human A2780 cells after 96 hrs by SRB assay; type: functional, cell-based; details: Homo sapiens, A2780, 96 h; read-out: EC50; outline: as §1
A549 = assay: Cytotoxicity against human A549 cells after 96 hrs by SRB assay; type: functional, cell-based; details: Homo sapiens, A549, 96 h; read-out: EC50; outline: as §1
MCF7 = assay: Cytotoxicity against human MCF7 cells after 96 hrs by SRB assay; type: functional, cell-based; details: Homo sapiens, MCF7, 96 h; read-out: EC50; outline: as §1
[2] = Cytotoxicity against mouse NIH/3T3 cells after 96 hrs by SRB assay; type: cell-based, NIH3T3; details: Mus musculus, NIH3T3, 96 h; read-out: EC50; outline: as §1
HT-29 = assay: Cytotoxicity against human HT-29 cells after 96 hrs by SRB assay; type: functional, cell-based; details: HT-29, 96 h; outline: as §1
HeLa = assay: Cytotoxicity against human HeLa cells after 96 hrs by SRB assay; type: functional, cell-based; outline: as §1

Structure (SMILES)	EC50 [1] [µM]	EC50 (A2780) [µM]	EC50 (A549) [µM]	EC50 (MCF7) [µM]	EC50 [2] [µM]	EC50 (HT-29) [µM]	EC50 (HeLa) [µM]
C=CCONC(=O)[C@]12CC[C@@H](C(=C)C)[C@@H]1[C@H]1CC[C@@H]3[C@@]4(C)CCC(=O)C(C)(C)[C@@H]4CC[C@@]3(C)[C@]1(C)CC2	22.4	19.7	25	18.4	19.7	–	–
C=C(C)[C@@H]1CC[C@]2(CO)CC[C@]3(C)[C@H](CC[C@@H]4[C@@]5(C)CC[C@H](OC(C)=O)C(C)(C)[C@@H]5CC[C@]43C)[C@@H]12	15.2	11	14	11.2	> 30	–	–
C=C(C)[C@@H]1CC[C@]2(CO)CC[C@]3(C)[C@H](CC[C@@H]4[C@@]5(C)CC[C@H](O)C(C)(C)[C@@H]5CC[C@]43C)[C@@H]12 [BETULIN]	> 30	> 30	> 30	> 30	> 30	–	–
C=C(C)[C@@H]1CC[C@]2(COC(=O)NCC)CC[C@]3(C)[C@H](CC[C@@H]4[C@@]5(C)CC[C@H](OC(=O)NCC)C(C)(C)[C@@H]5CC[C@]43C)[C@@H]12 [BIS(ETHYLCARBAMATE)BETULIN]	12.6	5.8	10.7	23.3	> 30	8.3	17.8
C=C(C)[C@@H]1CC[C@]2(COC(=O)NCC)CC[C@]3(C)[C@H](CC[C@@H]4[C@@]5(C)CCC(=O)C(C)(C)[C@@H]5CC[C@]43C)[C@@H]12	16.6	8.3	20.3	19.7	4.6	11.5	13.4
C=C(C)[C@@H]1CC[C@]2(COC(=O)NCCCCCC)CC[C@]3(C)[C@H](CC[C@@H]4[C@@]5(C)CC[C@H](O)C(C)(C)[C@@H]5CC[C@]43C)[C@@H]12	5.5	7.7	12.7	> 30	> 30	> 30	7.4
C=C(C)[C@@H]1CC[C@]2(COC(=O)NCCCCCC)CC[C@]3(C)[C@H](CC[C@@H]4[C@@]5(C)CC[C@H](OC(C)=O)C(C)(C)[C@@H]5CC[C@]43C)[C@@H]12	> 30	> 30	> 30	> 30	> 30	> 30	> 30
C=C(C)[C@@H]1CC[C@]2(C(=O)NO)CC[C@]3(C)[C@H](CC[C@@H]4[C@@]5(C)CC[C@H](O)C(C)(C)[C@@H]5CC[C@]43C)[C@@H]12	2.4	3.7	5.3	3.9	2	–	–
C=C(C)[C@@H]1CC[C@]2(C(=O)NCc3ccccc3)CC[C@]3(C)[C@H](CC[C@@H]4[C@@]5(C)CC[C@H](O)C(C)(C)[C@@H]5CC[C@]43C)[C@@H]12	> 30	11.8	> 30	18	11.1	–	> 30
C=C(C)[C@@H]1CC[C@]2(C(=O)NOC)CC[C@]3(C)[C@H](CC[C@@H]4[C@@]5(C)CC[C@H](O)C(C)(C)[C@@H]5CC[C@]43C)[C@@H]12	5.8	12.3	6.9	21.9	15.2	–	–
C=C(C)[C@@H]1CC[C@]2(COC(=O)Nc3ccccc3)CC[C@]3(C)[C@H](CC[C@@H]4[C@@]5(C)CC[C@H](O)C(C)(C)[C@@H]5CC[C@]43C)[C@@H]12	23.9	7.2	> 30	24.6	14.3	16.3	11.5
C=C(C)[C@@H]1CC[C@]2(C(=O)N(C)OC)CC[C@]3(C)[C@H](CC[C@@H]4[C@@]5(C)CCC(=O)C(C)(C)[C@@H]5CC[C@]43C)[C@@H]12	> 30	20.7	14.5	18.7	26.7	–	–
C=C(C)[C@@H]1CC[C@]2(C(=O)N(C)O)CC[C@]3(C)[C@H](CC[C@@H]4[C@@]5(C)CCC(=O)C(C)(C)[C@@H]5CC[C@]43C)[C@@H]12	6.3	3	6	10.2	5	–	–
C=C(C)[C@@H]1CC[C@]2(COC(=O)NCCC)CC[C@]3(C)[C@H](CC[C@@H]4[C@@]5(C)CCC(=O)C(C)(C)[C@@H]5CC[C@]43C)[C@@H]12	> 30	> 30	> 30	> 30	> 30	> 30	> 30
